Results on twelve compounds are retold here after ChEMBL document CHEMBL4699542, “Design and synthesis of novel methoxypyridine-derived gamma-secretase modulators” (Bioorg Med Chem, 2020).

Data set [1] in a line: Metabolic stability in rat liver microsomes assessed as parent compound remaining at 1 uM incubated for 30 mins. Type of data set: ADME, Microsome. Conditions: 0.5 h. Summed up: (§1)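 Test compound at 1 μM incubated 30 min with human, rat or mouse liver microsomes (1 mg/mL); parent remaining expressed as %.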
(In general: Microsomes from liver hold many membrane-bound enzymes, among them those of drug oxidation.)

Data set [2] in a line: Apparent permeability from apical to basolateral membrane in MDCK-MDR1 cells. It counts as ADME, cell-based, Canis lupus familiaris. Conditions: dog. Summed up:
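Apical-to-basolateral apparent permeability (×10⁻⁶ cm/s) measured across MDR1-MDCK cell monolayers.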

The target in data set [3] is Cytochrome P450 2C9 (Homo sapiens, UniProt P11712). Kind of data set: Inhibition of recombinant CYP2C9 (unknown origin) by fluorescence-based assay. It counts as ADME. A digest of the protocol: (§2)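 Recombinant CYP isoforms (five tested) screened for inhibition in fluorescence-based assays; IC50 in μM.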
The nature of data set [4]: Metabolic stability in mouse liver microsomes assessed as parent compound remaining at 1 uM incubated for 30 mins. Conditions: 0.5 h. It counts as ADME, Microsome. Summed up:
as §1

For data set [5], the target named is Gamma-secretase. Kind of data set: Modulation of gamma secretase in human SH-SY5Y cells overexpressing wild type APP751 assessed as inhibition of amyloid beta (35 to 42 residues) formation incubated for overnight by ELISA. It counts as cell-based. Summed up: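 SHSY5Y-APP751 cells plated at 75K/well and incubated overnight at 37 °C, then treated 24 h over 10 concentrations ([…]–10 μM, 1:3.16 steps, in duplicate). Medium Aβ42 measured by sandwich ELISA (Aβ35–42 capture, AP-conjugated Aβ1–12 detection, CDP-Star luminescence) against an Aβ42 standard curve.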

In data set [6] the target is T1, Cytochrome P450 1A2 (Homo sapiens, UniProt P05177).
T1 sequence (P05177 whole entry): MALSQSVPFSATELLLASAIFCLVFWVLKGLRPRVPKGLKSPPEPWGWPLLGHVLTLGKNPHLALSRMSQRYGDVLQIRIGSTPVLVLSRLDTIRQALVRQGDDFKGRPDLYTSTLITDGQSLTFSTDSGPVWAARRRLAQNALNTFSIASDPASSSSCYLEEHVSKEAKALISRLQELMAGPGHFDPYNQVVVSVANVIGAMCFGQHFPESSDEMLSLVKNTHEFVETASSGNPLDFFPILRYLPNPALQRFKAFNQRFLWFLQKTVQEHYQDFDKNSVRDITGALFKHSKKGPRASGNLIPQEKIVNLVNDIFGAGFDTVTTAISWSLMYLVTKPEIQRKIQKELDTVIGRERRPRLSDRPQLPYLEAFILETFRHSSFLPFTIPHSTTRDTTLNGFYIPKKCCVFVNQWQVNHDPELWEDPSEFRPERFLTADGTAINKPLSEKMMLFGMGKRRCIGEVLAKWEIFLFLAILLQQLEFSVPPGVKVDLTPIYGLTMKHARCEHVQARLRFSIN
Kind of data set: Inhibition of recombinant CYP1A2 (unknown origin) by fluorescence-based assay. Type of data set: ADME. A digest of the protocol:
as §2

The nature of data set [7]: Kinetic aqueous solubility of the compound in pH 7.4 PBS buffer by UV/Visible absorbance analysis. It counts as physicochemical. Conditions: read-out: Kinetic_solubility. A digest of the protocol: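 Kinetic solubility determined in PBS at pH 7.4 by UV/Vis absorbance, reported in μM.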
The target of data set [8] is Cytochrome P450 2C19 (Homo sapiens, UniProt P33261). Kind of data set: Inhibition of recombinant CYP2C19 (unknown origin) by fluorescence-based assay. Type of data set: ADME. A digest of the protocol: as §2
Data set [9] can be described thus: Metabolic stability in human liver microsomes assessed as parent compound remaining at 1 uM incubated for 30 mins. Type of data set: ADME, Microsome. Conditions: microsomes, 0.5 h, 1 µM. Summed up: as §1
Data set [10] concerns the target Cytochrome P450 2D6 (Homo sapiens, UniProt P10635). Briefly: Inhibition of recombinant CYP2D6 (unknown origin) by fluorescence-based assay. It counts as ADME. A digest of the protocol:
as §2

The target in data set [11] is Cytochrome P450 3A4 (Homo sapiens, UniProt P08684). Briefly: Inhibition of recombinant CYP3A4 (unknown origin) by fluorescence-based assay. Type of data set: ADME.
The target in data set [12] is Voltage-gated inwardly rectifying potassium channel KCNH2 (Homo sapiens, UniProt Q12809). Kind of data set: Inhibition of human ERG expressed in HEK293 cells by patch clamp assay. Type of data set: cell-based. For orientation: Patch clamp records ionic current or voltage across a cell membrane.

≈ marks a conversion by molar mass, not a printed value.

Cytochrome P450 2C9, sequence (P11712 whole entry, canonical isoform): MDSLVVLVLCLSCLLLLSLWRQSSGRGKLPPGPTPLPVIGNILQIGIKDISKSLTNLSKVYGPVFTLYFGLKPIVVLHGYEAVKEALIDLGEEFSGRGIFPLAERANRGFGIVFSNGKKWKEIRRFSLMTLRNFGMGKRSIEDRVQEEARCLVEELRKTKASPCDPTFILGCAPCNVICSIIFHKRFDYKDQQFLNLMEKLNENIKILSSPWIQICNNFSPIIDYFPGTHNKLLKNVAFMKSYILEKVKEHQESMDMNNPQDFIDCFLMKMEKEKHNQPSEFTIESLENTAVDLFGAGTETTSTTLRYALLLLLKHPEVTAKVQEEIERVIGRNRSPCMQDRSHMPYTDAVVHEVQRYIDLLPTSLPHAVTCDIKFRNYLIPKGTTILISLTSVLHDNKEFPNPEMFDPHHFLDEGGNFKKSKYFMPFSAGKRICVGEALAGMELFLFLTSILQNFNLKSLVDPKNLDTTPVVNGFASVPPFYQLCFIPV
Cytochrome P450 3A4, sequence (P08684 whole entry): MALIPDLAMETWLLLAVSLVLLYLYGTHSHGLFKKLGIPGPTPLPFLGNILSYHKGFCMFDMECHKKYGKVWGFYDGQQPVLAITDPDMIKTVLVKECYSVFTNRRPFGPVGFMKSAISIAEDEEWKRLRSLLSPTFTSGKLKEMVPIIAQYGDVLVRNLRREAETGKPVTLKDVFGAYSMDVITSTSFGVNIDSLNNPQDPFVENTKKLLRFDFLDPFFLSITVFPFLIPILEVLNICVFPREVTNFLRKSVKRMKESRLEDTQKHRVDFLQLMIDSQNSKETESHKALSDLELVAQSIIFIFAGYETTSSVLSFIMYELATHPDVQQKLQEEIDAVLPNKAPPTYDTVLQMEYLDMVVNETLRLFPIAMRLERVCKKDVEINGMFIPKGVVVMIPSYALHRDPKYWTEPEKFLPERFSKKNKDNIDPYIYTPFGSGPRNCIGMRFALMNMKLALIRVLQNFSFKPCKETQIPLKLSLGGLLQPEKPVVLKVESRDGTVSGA
Cytochrome P450 2C19, sequence (P33261 whole entry): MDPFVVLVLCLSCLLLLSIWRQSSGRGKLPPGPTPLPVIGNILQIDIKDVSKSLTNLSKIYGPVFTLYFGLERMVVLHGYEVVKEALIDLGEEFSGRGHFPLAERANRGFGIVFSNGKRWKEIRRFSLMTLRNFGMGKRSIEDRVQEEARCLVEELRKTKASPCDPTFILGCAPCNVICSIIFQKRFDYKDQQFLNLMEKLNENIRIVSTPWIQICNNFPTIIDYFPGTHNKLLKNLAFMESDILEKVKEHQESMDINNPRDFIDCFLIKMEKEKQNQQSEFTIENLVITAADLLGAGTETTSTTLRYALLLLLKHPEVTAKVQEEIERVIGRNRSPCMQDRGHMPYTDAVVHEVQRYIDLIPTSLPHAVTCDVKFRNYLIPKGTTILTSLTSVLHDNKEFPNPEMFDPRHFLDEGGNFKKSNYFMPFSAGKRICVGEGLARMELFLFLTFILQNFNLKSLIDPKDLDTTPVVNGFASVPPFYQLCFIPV
Cytochrome P450 2D6, sequence (P10635 whole entry): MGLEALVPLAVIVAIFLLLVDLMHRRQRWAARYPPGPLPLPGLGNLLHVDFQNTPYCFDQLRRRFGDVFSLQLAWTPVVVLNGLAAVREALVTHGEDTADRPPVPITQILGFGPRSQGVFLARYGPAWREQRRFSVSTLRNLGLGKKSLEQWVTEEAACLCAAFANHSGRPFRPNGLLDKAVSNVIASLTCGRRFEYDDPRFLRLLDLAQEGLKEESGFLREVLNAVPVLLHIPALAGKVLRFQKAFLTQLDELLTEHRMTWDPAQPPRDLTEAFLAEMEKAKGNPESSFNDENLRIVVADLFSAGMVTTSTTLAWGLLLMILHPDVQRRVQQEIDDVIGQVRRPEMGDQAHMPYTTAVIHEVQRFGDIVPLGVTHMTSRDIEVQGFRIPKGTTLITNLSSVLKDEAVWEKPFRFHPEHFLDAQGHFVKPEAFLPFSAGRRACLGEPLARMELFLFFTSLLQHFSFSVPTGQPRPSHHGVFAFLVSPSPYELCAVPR
Voltage-gated inwardly rectifying potassium channel KCNH2, sequence (Q12809 whole entry): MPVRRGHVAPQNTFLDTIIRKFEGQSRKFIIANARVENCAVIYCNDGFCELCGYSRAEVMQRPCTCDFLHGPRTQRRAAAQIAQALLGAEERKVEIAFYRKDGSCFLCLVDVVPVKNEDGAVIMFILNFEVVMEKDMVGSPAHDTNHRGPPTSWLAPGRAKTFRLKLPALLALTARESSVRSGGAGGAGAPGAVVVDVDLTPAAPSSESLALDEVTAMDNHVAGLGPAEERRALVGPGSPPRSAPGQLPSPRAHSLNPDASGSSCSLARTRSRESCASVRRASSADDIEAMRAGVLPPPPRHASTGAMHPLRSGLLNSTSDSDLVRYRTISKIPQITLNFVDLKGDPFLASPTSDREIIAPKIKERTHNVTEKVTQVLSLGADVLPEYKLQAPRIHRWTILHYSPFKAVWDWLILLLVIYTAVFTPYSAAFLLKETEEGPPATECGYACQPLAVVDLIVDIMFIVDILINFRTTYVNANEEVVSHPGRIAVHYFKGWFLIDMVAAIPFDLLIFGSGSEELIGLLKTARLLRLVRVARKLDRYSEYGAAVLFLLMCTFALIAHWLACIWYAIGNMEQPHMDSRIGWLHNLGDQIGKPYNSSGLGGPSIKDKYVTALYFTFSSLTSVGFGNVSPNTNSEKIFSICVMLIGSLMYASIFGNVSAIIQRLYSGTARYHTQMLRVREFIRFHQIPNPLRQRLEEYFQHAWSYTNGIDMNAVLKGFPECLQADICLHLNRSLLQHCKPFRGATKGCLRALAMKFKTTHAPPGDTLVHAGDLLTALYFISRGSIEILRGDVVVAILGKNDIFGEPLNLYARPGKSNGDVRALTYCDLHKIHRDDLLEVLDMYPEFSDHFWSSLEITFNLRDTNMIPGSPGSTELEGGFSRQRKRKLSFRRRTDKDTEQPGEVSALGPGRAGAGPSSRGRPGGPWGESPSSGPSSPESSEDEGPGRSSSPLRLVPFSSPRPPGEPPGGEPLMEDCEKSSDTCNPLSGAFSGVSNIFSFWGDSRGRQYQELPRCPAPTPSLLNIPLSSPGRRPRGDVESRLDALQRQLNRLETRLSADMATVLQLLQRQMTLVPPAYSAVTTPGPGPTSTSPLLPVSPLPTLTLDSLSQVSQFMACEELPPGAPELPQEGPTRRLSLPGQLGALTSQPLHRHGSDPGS

In general, IC50 refers to the midpoint of a concentration-inhibition curve. `COc1nc(-c2csc(Nc3c4c(nn3CC(C)(C)O)CCCC4)n2)ccc1-n1cnc(C)c1`: the Stabilty worked out at 57% in data set [1], 78% in [4] and 12% in [9]. Further, the Papp in data set [2] is recorded as 17.5 10^-6 cm/s. The IC50 is 9 µM in data set [3]; 0.038 µM in data set [5]; > 100 µM in [6]; 3.9 µM in [8]; > 100 µM in [10]. For the same compound, the solubility kinetic in [7] worked out at 22 µM (≈ 10.6 µg/mL).
In the case of `COc1nc(-c2csc(Nc3cc(C(C)(C)C)nn3C(C)C)n2)ccc1-n1cnc(C)c1`, the Stabilty was determined as 75% in data set [1], 40% in data set [4] and 21% in [9]. For the same compound, the concentration for half-maximal inhibition (IC50) in data set [11] was 2.3 µM; in data set [3] it was 14 µM; in data set [5] it was 0.064 µM; in data set [6], > 100 µM; in data set [8] it was 14 µM; in [10], > 100 µM. For the same compound, the solubility kinetic in [7] came to 23 µM (≈ 10.4 µg/mL).
Consider `COc1nc(-c2csc(Nc3c4c(nn3CC(F)(F)F)CCC4)n2)ccc1-n1cnc(C)c1`, for which the figures for the Stabilty in data set [1], in data set [4] and in data set [9] were 72%, 46% and 66%, respectively. Also, the IC50 in data set [11] is 1.4 µM; in data set [3], 11 µM; in data set [5] it was 0.036 µM; in data set [6] it was 27 µM; in data set [8], 7.1 µM; in data set [10], > 100 µM. In [2], the Papp is on record as 17.6 10^-6 cm/s. In data set [7], the solubility kinetic is 22 µM (≈ 10.5 µg/mL).
Turning to `COc1nc(-c2csc(Nc3c4c(nn3CCO)CCCC4)n2)ccc1-n1cnc(C)c1`, the Stabilty in data set [1] amounted to 78%; in data set [4], 58%; in [9], 40%. The 50% inhibitory concentration (IC50) was 30 µM in data set [11]; > 100 µM in data set [3]; 0.144 µM in data set [5]; > 100 µM in data set [6]; 76 µM in data set [8]; 2.63 µM in data set [12]. Also, the IC50 in [10] is > 100 µM. The Papp in data set [2] is 18 10^-6 cm/s. Moreover, the solubility kinetic in [7] was determined as 31 µM (≈ 14 µg/mL).
As for `COc1nc(-c2csc(Nc3c4c(nn3CCCO)CCCC4)n2)ccc1-n1cnc(C)c1`, the Stabilty in data set [1] came to 52%; in data set [4], 32%; in data set [9], 17%. Further, the half-maximal inhibitory concentration (IC50) in [11] is 2.2 µM; in data set [3] it was > 100 µM; in data set [5] it was 0.05 µM; in [6], > 100 µM; in [8] it was 31 µM; in data set [10], > 100 µM. In [7], the solubility kinetic was found to be 23 µM (≈ 10.7 µg/mL).
Consider `CCn1nc2c(c1Nc1nc(-c3ccc(-n4cnc(C)c4)c(OC)n3)cs1)CCC2(C)C`, for which the Stabilty is listed as 61% in data set [1], 49% in [4] and 31% in data set [9]. Besides, the half-inhibitory concentration (IC50) in [11] was 0.75 µM; in [3], 48 µM; in [5] it was 0.109 µM; in data set [6] it was > 100 µM; in data set [8] it was 15 µM; in data set [10], > 100 µM. Further, the solubility kinetic in data set [7] was found to be 8.8 µM (≈ 3.96 µg/mL).
For the compound `COc1nc(-c2csc(Nc3cc(C(C)(C)C)nn3CC(F)(F)F)n2)ccc1-n1cnc(C)c1`, the figures for the Stabilty in [1], in data set [4] and in data set [9] were 90%, 93% and 47%, respectively. Further, the half-maximal inhibitory concentration (IC50) in data set [11] is 1 µM; in data set [3] it was 20 µM; in [5], 0.073 µM; in data set [6], 18 µM; in [8], 9 µM; in data set [10], > 100 µM. Further, the solubility kinetic in data set [7] is 1.7 µM (≈ 0.836 µg/mL).
Turning to `CCn1nc2c(c1Nc1nc(-c3ccc(-n4cnc(C)c4)c(OC)n3)cs1)C(C)CC2(C)C` (racemic), the Stabilty was determined as 38% in data set [1], 21% in data set [4] and 12% in [9]. In addition, the 50% inhibitory concentration (IC50) in data set [11] is 1.5 µM; in data set [3], 35 µM; in [5], 0.072 µM; in data set [6] it was > 100 µM; in data set [8], 33 µM; in data set [10], > 100 µM. Moreover, the solubility kinetic in data set [7] turned out to be 9.2 µM (≈ 4.27 µg/mL).
For `COc1nc(-c2csc(Nc3c4c(nn3CCF)CCC4)n2)ccc1-n1cnc(C)c1`, the Stabilty worked out at 68% in data set [1], 60% in data set [4] and 58% in [9]. For the same compound, the concentration for half-maximal inhibition (IC50) in data set [11] is 10.5 µM; in [3] it was > 100 µM; in data set [5] it was 0.064 µM; in data set [6], > 100 µM; in [8], 35 µM; in [12], 2.88 µM. For the same compound, the concentration for half-maximal inhibition (IC50) in data set [10] was > 100 µM. Moreover, the solubility kinetic in [7] turned out to be 23 µM (≈ 10.1 µg/mL).
In the case of `COc1nc(-c2csc(Nc3c4c(nn3C3CCC3)CCCC4)n2)ccc1-n1cnc(C)c1`, the Stabilty in data set [1] amounted to 42%; in data set [4], 44%; in [9], 9.5%. In addition, the IC50 in data set [11] is 0.59 µM; in [3] it was 0.66 µM; in data set [5] it was 0.064 µM; in data set [6], > 100 µM; in [8], 1.6 µM; in [10] it was > 100 µM. In data set [7], the solubility kinetic is 30 µM (≈ 13.8 µg/mL).
Regarding `COc1nc(-c2csc(Nc3c4c(nn3CCO)CCC4)n2)ccc1-n1cnc(C)c1`, the results for the Stabilty in [1], in [4] and in data set [9] were 86%, 73% and 42%, respectively. The IC50 in data set [11] was < 0.05 µM; in data set [3], 50 µM; in data set [5], 0.075 µM; in [6], > 100 µM; in data set [8], 9.2 µM; in data set [10] it was > 100 µM. Moreover, the solubility kinetic in data set [7] is 29 µM (≈ 12.7 µg/mL).
On to `CCn1nc2c(c1Nc1nc(-c3ccc(-n4cnc(C)c4)c(OC)n3)cs1)CCCCC2`, for which the Stabilty in data set [1] was 41%; in data set [4], 15%; in data set [9] it was 0.1%. For the same compound, the IC50 in data set [11] was 11 µM; in data set [3], 37 µM; in [5], 0.032 µM; in data set [6] it was > 100 µM; in data set [8], 85 µM; in [10] it was > 100 µM. Moreover, the solubility kinetic in [7] turned out to be 4.3 µM (≈ 1.93 µg/mL).
